Legend:
[1] = HPLC analysis of SIRT6 binding to NAD+; conditions: 10 µM SIRT6 incubated with 10 µM NAD+, 10 kDa cutoff membrane
Procedure, shortened: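 SIRT6 (10 µM; WT, G60A or H133Y) was incubated with 10 µM NAD+ in 25 mM Tris-HCl pH 8.0, 50 mM NaCl for 30 min at room temperature. The mix was diluted to 500 µL and spun through a 10 kDa membrane (15,000 g, 20 min). The filtrate (unbound NAD+) was lyophilized, redissolved in water and quantified by HPLC.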

[2] = test system: TNFα; experiment: ELISA analysis of TNFα secretion in MEFs; assay type: cell-based, Human; conditions: SIRT6 stably expressed in Sirt6 KO MEFs
[3] = test system: Sirt6 KO MEFs; experiment: Secreted and intracellular protein levels in MEFs; assay type: cell-based, mouse; conditions: SIRT6 overexpressed in Sirt6 KO cells
Procedure, shortened: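 MEFs at 90% confluence were washed with PBS and serum-free DMEM, then kept in serum-free DMEM for 12 h. Medium was cleared at 500 g (5 min) and 3,000 g (10 min) and concentrated on 10 kDa filters. Western blots were probed for VCP, RPL17, RPS7, COL5A1, COL6A1 and CXCL1 (1:1000, 4 °C 12 h), followed by secondary antibody (1:3000, 1 h RT) and ECL detection.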

[4] = test system: SIRT6 (self ADP-ribosylation); experiment: In vitro mono-ADP-ribosylation assay; assay type: biochemical, human; conditions: 2.5 µM SIRT6, 50 µM 6-alkyne-NAD, 30°C, 30 min
Procedure, shortened: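 Reactions contained SIRT6 WT or mutants in 25 mM Tris-HCl pH 8.0, 50 mM NaCl, 1 mM DTT, with NAD+ replacing 6-alkyne-NAD as negative control. Click chemistry with BODIPY-N3, TBTA, CuSO4 and TCEP ran 30 min at room temperature. Samples were boiled in SDS buffer, separated on 12% SDS-PAGE and destained 2 h, and ADP-ribosylation was read as in-gel BODIPY fluorescence.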

[5] = NAD+ binding by intrinsic tryptophan fluorescence; conditions: read-out: Kd for NAD^+ in the presence of H3K9 acetyl peptide, 1 mM H3K9 acetyl peptide
Procedure, shortened: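 SIRT6 (3 µM) in 25 mM Tris-HCl pH 7.4, 150 mM NaCl, 10% glycerol was premixed with 1 mM tryptophan-free Ac-H3K9 and titrated with NAD+. Excitation was 295 nm with emission scanned 320–390 nm, using peak maxima. Fraction bound was (F−F0)/(Fsat−F0), and Kd came from a one-site quadratic binding fit with [E] = 3 µM.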

[6] = test system: H3K9 acetyl peptide; experiment: Deacetylation assay, SIRT6 WT and mutants purified from E. coli; assay type: biochemical; conditions: 2 µM SIRT6, 25 µM H3K9 acetyl peptide, 1 mM NAD+, 300 µM palmitic acid, 37°C, 2 hours
Procedure, shortened: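 Full-length human SIRT6 (WT or mutant) was expressed from pET28a in E. coli BL21(DE3). Reactions (40 µL) contained 25 mM Tris-HCl pH 8.0, 50 mM NaCl and 1 mM DTT plus the listed components. They were quenched with an equal volume of cold acetonitrile and centrifuged. Supernatants were run on C18 HPLC using a water/acetonitrile 0.1% TFA gradient to quantify deacetylated H3K9 peptide.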

[7] = test system: H3K9 myristoyl peptide; experiment: Defatty-acylation assay, SIRT6 purified from HEK 293T cells; assay type: biochemical; conditions: 0.2 µM SIRT6 from HEK293T cells, 5 µM Myr-H3K9, 1 mM NAD+, 37°C, 60 min
Procedure, shortened: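 SIRT6 WT or mutants were affinity-purified from HEK 293T lysates on anti-Flag gel, eluted with 3X FLAG peptide and buffer-exchanged on a 10 kDa membrane. Reaction buffer was 25 mM Tris-HCl pH 8.0, 50 mM NaCl, 1 mM DTT. Reactions were quenched with cold acetonitrile and centrifuged, and supernatants were analysed by C18 reverse-phase HPLC (water/acetonitrile, 0.1% TFA) for H3K9 peptide formation.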

[8] = test system: H3K9 myristoyl peptide; experiment: Demyristoylation steady-state kinetics; assay type: biochemical
[9] = test system: H3K9 palmitoyl, TNFα myristoyl and H3K9 octanoyl peptides; experiment: Defatty-acylation assay on other fatty-acyl peptides; assay type: biochemical
[10] = test system: IAP2, GLS, RPL3 and MnSOD; experiment: mRNA levels of SIRT6-regulated genes in Sirt6 KO MEFs; assay type: cell-based, mouse; conditions: SIRT6 overexpressed in Sirt6 KO MEFs
[11] = test system: RPL17 and RPS7; experiment: RPL17 and RPS7 in exosomes from MEFs; assay type: cell-based, mouse; conditions: exosomes from Sirt6 KO MEFs expressing SIRT6
Procedure, shortened: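 MEFs at 90% confluence were washed with PBS and serum-free DMEM, then conditioned in serum-free medium for 12 h. Medium was cleared at 500 g (5 min) and 3,000 g (20 min), then passed through a 0.2 µm filter. Filtrate was ultracentrifuged at 100,000 g for 2 h, and pellets were washed, re-pelleted and lysed in NP-40 buffer. Blots used RPL17/RPS7 antibodies (1:1000, 4 °C 12 h) with ECL detection.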

[12] = test system: Sirt6 KO MEFs; experiment: Cell viability after glucose starvation; assay type: cell-based, mouse; conditions: SIRT6 expressed in Sirt6 KO MEFs, glucose free medium 72 h
Procedure, shortened: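 Stable SIRT6-expressing Sirt6 KO MEFs were selected with […] puromycin 48 h post-infection, with empty pCDH vector as control, and grown in DMEM/10% heat-inactivated FBS. Cells were seeded at 3,000/well and switched after 48 h to glucose-free DMEM/10% FBS for 72 h. They were then fixed in cold methanol, stained with 0.2% crystal violet, solubilized in 0.5% SDS/50% ethanol, and read at 550 nm.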

[13] = Thermal shift assay and tryptophan fluorescence emission spectra; assay type: physicochemical
[14] = test system: acetyl-H3K9 and acetyl-H3K56; assay type: cell-based, Human; conditions: flag-tagged SIRT6 overexpressed in SIRT6 KO 293T cells
Procedure, shortened: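 Sirt6 KO HEK 293T cells in DMEM/10% heat-inactivated FBS were transiently transfected with SIRT6 WT, mutants or empty pCMV4a. Blots were probed with Ac-H3K9, Ac-H3K56 and histone H3 antibodies (1:5000; acetyl antibodies 4 °C 12 h), then secondary antibody (1:3000, 1 h RT). Detection was by ECL chemiluminescence; band intensities were quantified as mean ± s.d. of three replicates.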

Substance	NAD^+ bound to SIRT6 [1]	TNFα secretion [2]	secreted levels of Group 1 proteins (RPL17, RPS7, VCP) [3]	secreted levels of Group 2 proteins (COL6A1, COL5A1, CXCL1) [3]	ADP-ribosyltransferase (ART) activity [4]	Kd [5]	H3K9 acetyl peptide hydrolyzed/converted to H3K9 peptide [6]	defatty-acylase activity, substrate conversion [7]	decrease of kcat of demyristoylation versus SIRT6 WT [8]	increase of Km of demyristoylation versus SIRT6 WT [8]	defatty-acylase activity on other fatty-acyl peptides [9]	transcriptional suppression of IAP2, GLS, RPL3 and MnSOD [10]	RPL17 and RPS7 in exosomes [11]	glucose starvation-caused cell death [12]	stability and fluorescence with H3K9 myristoyl peptide ([13]; 0.1 mM H3K9 myristoyl peptide)	stability and fluorescence with H3K9 acetyl peptide ([13]; 1 mM H3K9 acetyl peptide)	thermal stability ([13]; without peptide, versus SIRT6 WT, 37 to 62 °C for 3 min)	H3K9 and H3K56 acetylation levels in cells [14]
SIRT6 G60A	2.0 ± 0.7%	promoted TNFα secretion	decreased the secreted levels to that in Sirt6 WT cells	restored the secreted levels to that in Sirt6 WT cells	no observable ART activity	634 ± 91 µM	approximately 1.8%	25.6%	1.9 fold	1.8 fold	robust defatty-acylase activities	could not	not in exosomes	neither SIRT6 G60A nor H133Y did	became similar to those of SIRT6 WT	not affected	decreased thermal stability	no detectable deacetylase activity in cells
SIRT6 H133Y	59 ± 3%	no effect on TNFα secretion	–	–	–	–	–	–	–	–	–	–	can be detected	–	–	–	–	–
SIRT6 R65A	–	–	–	–	weak self ADP-ribosylation activities	–	–	–	–	–	–	–	–	–	–	–	–	–

Source: article PMC4955683 (Nature chemical biology, 2016)
